This is an account of results in ChEMBL document CHEMBL5325455, “Daphnanes diterpenes from the latex of Hura crepitans L. and their PKCζ-dependent anti-proliferative activity on colorectal cancer cells” (Bioorg Med Chem, 2023).

Structures are written as SMILES. Activity calls are given as the source filed them. The calls are words filed in the database; no cut-off is given here. A value given as a limit tells only on which side of the number the result lay.

Assay [1] has as its system Caco-2. Kind of assay: Induction of morphological changes in human Caco-2 cells assessed as reorganization of epithelial tissue architecture by measuring effect on actin density at 1 ug/ml preincubated for 30 mins with CRT0066854 hydrochloride followed by compound addition and measured after 48 hrs by Hoechst 3342 and phalloidin staining based confocal microscopic analysis. Type of assay: functional, cell-based. The note with it: dose 1.0 µg/ml. In outline:
(§1)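 CRT0066854 hydrochloride (2.5 µM) was added to Caco-2 cells 30 min before compound at 1 µg/mL. After 48 h, nuclei and actin cytoskeleton were labelled and confocal views taken with a 20X objective; duplicates from one experiment.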

A further assay concerns Zika virus. In words: Antiviral activity against ZIKV expressing GFP reporter gene measured 24 hrs post infection. Type of assay: functional, organism-based. In outline: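 Cells in 96-well plates were exposed to serial concentrations starting at 50 µg/mL and infected with GFP-reporter Zika virus at MOI 1. At 24 h post-infection, cells were fixed in 3.7% PFA and GFP-positive cells were counted by flow cytometry.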

Assay [2] has as its target Protein kinase C delta type (Homo sapiens) (UniProt Q05655). Kind of assay: Inhibition of PKCdelta in human Caco-2 cells assessed as ratio of phosphorylated PKCdelta at Ser664 residue to total PKCdelta level at 1 ug/ml preincubated for 15 mins with PKCalpha inhibitor, Go6976 followed by compound addition and measured after 48 hrs by Western blot analysis (reference value: 0.94). Type of assay: cell-based. The settings on record: dose 1.0 µg/ml. The gist of the method: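 Caco-2 cells were given 0.2 µM Gö6976 for 15 min, then compound at 1 µg/mL for 48 h. Lysates (30 µg protein) were blotted for pSer664-PKCδ and total PKCδ with actin loading control, and the pSer664/total PKCδ ratio was quantified. Data are from one experiment.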
(In western blotting, separated proteins are transferred to a membrane and probed.)

The target is the same in assay [3]. Kind of assay: Inhibition of PKCdelta in human Caco-2 cells assessed as ratio of phosphorylated PKCdelta at Ser664 residue to total PKCdelta level at 1 ug/ml incubated for 48 hrs by Western blot analysis (reference value: 0.77). The format is cell-based. The note with it: dose 1.0 µg/ml.
Assay [4] addresses T1, Protein kinase C zeta type (Homo sapiens) (UniProt Q05513).
T1 sequence (whole entry): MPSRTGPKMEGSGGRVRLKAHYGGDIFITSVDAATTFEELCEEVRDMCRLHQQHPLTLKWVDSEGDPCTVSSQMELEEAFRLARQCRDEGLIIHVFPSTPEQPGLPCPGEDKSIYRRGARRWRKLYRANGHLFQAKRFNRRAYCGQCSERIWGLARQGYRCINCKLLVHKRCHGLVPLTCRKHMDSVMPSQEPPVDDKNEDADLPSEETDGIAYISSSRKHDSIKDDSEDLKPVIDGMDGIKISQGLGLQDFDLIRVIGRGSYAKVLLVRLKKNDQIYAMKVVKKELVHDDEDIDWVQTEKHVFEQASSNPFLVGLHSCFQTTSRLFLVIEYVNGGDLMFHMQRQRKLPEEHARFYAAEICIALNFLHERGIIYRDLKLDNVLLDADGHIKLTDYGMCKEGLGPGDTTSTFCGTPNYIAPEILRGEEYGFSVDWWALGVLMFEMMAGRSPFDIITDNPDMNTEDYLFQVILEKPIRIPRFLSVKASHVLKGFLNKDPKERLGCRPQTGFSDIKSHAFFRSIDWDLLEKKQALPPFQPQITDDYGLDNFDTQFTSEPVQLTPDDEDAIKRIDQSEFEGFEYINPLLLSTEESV
In words: Activation of PKCzeta in human Caco-2 cells assessed as increase in colocalization of PKCzeta and actin in peripheral to cell aggregates at 1 ug/ml measured after 48 hrs by immunostaining analysis. The format is cell-based. The note with it: filed as activator, dose 1.0 µg/ml. The gist of the method:
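Caco-2 cells were seeded at 40 000/well and treated for 48 h as in the viability assay. They were fixed in 3.7% PFA for 20 min and permeabilised in HBSS/0.5% Triton X100/1% BSA. Anti-PKCζ (1/50) or anti-PKCα (1/200) was applied overnight at 4°C, then Alexa 488 secondary for 45 min. Phalloidin and Hoechst counterstained the cells before confocal imaging; PKCα signal was quantified by immunofluorescence.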

Assay [5] deals with Caco-2. In words: Induction of morphological changes in human Caco-2 cells assessed as effect on cellular aggregation at 1 ug/ml preincubated for 30 mins with CRT0066854 hydrochloride followed by compound addition and measured after 48 hrs by Hoechst 3342 and phalloidin staining based confocal microscopic analysis. The note with it: dose 1.0 µg/ml. The format is functional, cell-based. In outline: as §1

Protein kinase C delta type (Homo sapiens), sequence (Q05655 whole entry, looked up): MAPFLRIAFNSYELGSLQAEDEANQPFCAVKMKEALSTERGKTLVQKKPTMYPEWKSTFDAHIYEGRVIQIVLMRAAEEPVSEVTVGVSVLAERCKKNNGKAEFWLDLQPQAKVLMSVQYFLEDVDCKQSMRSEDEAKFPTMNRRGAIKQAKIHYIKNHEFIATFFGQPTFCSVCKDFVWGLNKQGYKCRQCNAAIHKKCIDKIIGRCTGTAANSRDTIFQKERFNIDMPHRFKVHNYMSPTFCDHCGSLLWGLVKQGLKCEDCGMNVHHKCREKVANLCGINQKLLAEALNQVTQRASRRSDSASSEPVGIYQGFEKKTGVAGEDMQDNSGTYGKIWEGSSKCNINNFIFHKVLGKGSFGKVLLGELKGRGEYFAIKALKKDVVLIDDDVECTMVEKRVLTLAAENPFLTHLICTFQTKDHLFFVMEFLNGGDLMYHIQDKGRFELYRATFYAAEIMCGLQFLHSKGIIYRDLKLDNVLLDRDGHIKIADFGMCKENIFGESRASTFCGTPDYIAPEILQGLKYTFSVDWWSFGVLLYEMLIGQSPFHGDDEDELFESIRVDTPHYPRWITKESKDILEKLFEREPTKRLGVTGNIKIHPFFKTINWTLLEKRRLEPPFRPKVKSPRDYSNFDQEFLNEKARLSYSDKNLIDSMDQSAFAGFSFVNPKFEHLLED

Regarding `C=C(C)[C@]12C[C@@H](C)[C@@]34O[C@](/C=C/C=C/CCCCCCCCC)(O[C@@H]1[C@@H]3[C@@H]1O[C@]1(CO)[C@@H](O)[C@]1(O)C(=O)C(C)=C[C@H]14)O2`, the result in the assay on Caco-2 [1] was inactive. In the assay with Zika virus, this compound displayed a concentration for half-maximal inhibition (IC50) above 50 µM. The values for the Ratio in assay [2] and in assay [3] were 0.68 and 0.73, respectively.
`C=C(C)[C@]12C[C@@H](C)[C@@]34O[C@](/C=C/[C@@H]5O[C@H]5CCCCCCCCC)(O[C@@H]1[C@@H]3[C@@H]1O[C@]1(CO)[C@@H](O)[C@]1(O)C(=O)C(C)=C[C@H]14)O2`: the result in assay [4] was Active. The result in the assay with Caco-2 [5] was inactive.

For orientation: IC50 means the concentration needed to halve the response being measured.
